High-throughput results (PubChem)
Only some compounds are listed: those with a hit (about 1.7% of all), similar ones and a draw of the others.
SUMO1 PPI mod – SUMO1-SIM interaction modulation; 0.33% of 360,000 active; inhibition, % at 20 µM; P63165; SUMO1 binding to a labelled peptide, TR-FRET, 1 h; in the data active means inhibition above about 37%
Target sequence (P63165 whole entry, looked up): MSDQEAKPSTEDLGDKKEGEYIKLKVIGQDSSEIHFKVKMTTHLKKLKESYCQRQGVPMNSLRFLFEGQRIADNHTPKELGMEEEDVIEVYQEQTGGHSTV
Scp1 inh – inhibitors of human Scp-1 phosphatase; Q9GZU7; Recombinant Scp1, phosphopeptide, malachite green phosphate absorbance; inhibition, % at 20 µM; 0.88% of 340,000 active; AID 493091;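 active means inhibition above about 50% at 20 µM, limit read from the data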;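 further: plate controls were DMSO wells with enzyme for no effect and wells lacking enzyme for full effect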
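assay system = SCP-1 phosphatase catalytic domain, residues 76-261 | buffer or medium = 50 mM Tris acetate pH 5.5, 0.005% Tween-20, 10 mM MgCl2 | incubation = enzyme reaction 45 min at room temperature, colour 5 min, stabilisation 30 min | signal = Phosphate-binding colour reagent, absorbance read at 630 nm | measure = % inhibition at 20 µM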
DNMT1 block – inhibitors of human DNMT1; 0.83% of 360,000 active; DNMT1 molecular beacon, Hinp1I cleavage, fluorescence; inhibition (reported as % activation of signal), % at 10 µM; P26358; in the data active means inhibition above about 50%
STEP inh – blocks human striatal-enriched tyrosine phosphatase | inhibition, % at 20 µM | 0.25% of 360,000 active | AID 588621 | P54829 | recombinant STEP, OMFP fluorogenic substrate, fluorescence;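 active means inhibition at 20 µM, scaled per plate between control wells, above about 37%, limit read from the data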;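 further: 0% = DMSO with enzyme and substrate and 100% = substrate only without enzyme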
Target sequence (P54829 whole entry, looked up): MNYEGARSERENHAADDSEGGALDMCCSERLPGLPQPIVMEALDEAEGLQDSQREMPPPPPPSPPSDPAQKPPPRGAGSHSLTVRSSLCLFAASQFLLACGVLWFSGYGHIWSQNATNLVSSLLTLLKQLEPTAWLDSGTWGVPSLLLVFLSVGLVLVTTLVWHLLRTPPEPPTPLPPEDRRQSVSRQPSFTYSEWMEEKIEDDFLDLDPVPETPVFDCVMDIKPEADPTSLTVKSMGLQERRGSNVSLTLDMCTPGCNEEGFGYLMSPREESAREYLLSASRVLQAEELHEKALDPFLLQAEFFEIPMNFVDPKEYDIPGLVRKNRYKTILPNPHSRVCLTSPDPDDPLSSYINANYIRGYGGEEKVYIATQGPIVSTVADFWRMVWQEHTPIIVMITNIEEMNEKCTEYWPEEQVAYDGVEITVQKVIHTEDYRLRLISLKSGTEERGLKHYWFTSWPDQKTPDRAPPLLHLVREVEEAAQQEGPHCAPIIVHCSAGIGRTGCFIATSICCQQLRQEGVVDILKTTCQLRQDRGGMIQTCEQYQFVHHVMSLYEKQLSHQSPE
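Measure: Control-normalized % inhibition with plate pattern correction | Test system: STEP phosphatase, cell-free reaction | Medium: pH 6.0 Bis-Tris with DTT and Tween 20 | Technique: Fluorescence, 480/540 nm | Times: Reaction 20 min, ambient temperature | Doses: Single compound dose of 20 µM, 1% DMSO final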
LMPTP block – blocks human LMPTP phosphatase | P24666 | recombinant LMPTP-A, OMFP fluorogenic substrate, fluorescence intensity | inhibition, % at 20 µM | 0.22% of 360,000 active | AID 651560;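 active means compounds that cut the enzyme signal by at least half of the control window in the single-dose screen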;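 further: plate controls were DMSO wells with enzyme plus substrate for no effect and substrate without enzyme for full effect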
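Assay system: LMPTP-A, protein tyrosine phosphatase of low molecular weight / Medium: pH 6.0 Bis-Tris buffer with DTT and Triton X-100 / Schedule: 50 min enzyme reaction at room temperature, protected from light / Measured by: endpoint fluorescence intensity from OMFP dephosphorylation / Read-out basis: % inhibition relative to no-enzyme and uninhibited control wells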
Beacon interf DR – beacon fluorescence artifact, dose response counter-screen. 200 tested, under 10 active. IC50, µM. AID 602382. shares compounds with DNMT1 block. molecular beacon fluorescence, spectral interference counter-screen; call rule not given here
DNMT1 inh conf – confirmation of human DNMT1 inhibitors; inhibition, % at 10 µM; 8% of 2,300 active; shares compounds with DNMT1 block; DNMT1 molecular beacon HinP1I cleavage, fluorescence;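 active means average inhibition of at least 30% in the single-concentration confirmation test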
Beacon interf – beacon fluorescence artifact counter-screen. shares compounds with DNMT1 block. DNMT1 molecular beacon spectral interference counterscreen, fluorescence 485/520. activation (fluorescence interference), % at 10 µM. 1% of 2,300 active;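 active means activation of at least 30% at 10 µM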;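 further: DNMT1 catalytic domain with a HinP1I cleavage step and a FAM/dabcyl DNA beacon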
An asterisk follows results filed as active; / = not tested or not shown.

SMILES | SUMO1 PPI mod | Scp1 inh | DNMT1 block | STEP inh | LMPTP block | DNMT1 inh conf | Beacon interf | others
COc1ccc(-n2nc(C(=O)Nc3ccc(OC)c(OC)c3)c3c4ccccc4n(C)c3c2=O)cc1 | -3.6 | -3.4 | 60.0* | 3.4 | 3.1 | 1.7 | 3.6
O=C(COc1ccc(Br)cc1)Nc1ccc(N2CCOCC2)cc1N1CCOCC1 | 25.1 | -0.1 | 54.6* | 1.0 | -0.1 | 5.3 | 5.4
Cc1c(C(=O)NCc2ccccc2C(F)(F)F)sc(=O)n1Cc1ccc(S(=O)(=O)N(C)C)cc1 | 1.5 | / | -5.3 | -2.8 | 0.8 | / | /
O=C(Nc1ccncc1)c1sc2ccccc2c1Cl | -19.0 | -2.5 | 0.0 | -2.2 | -1.0 | / | /
CCN(CC)c1ccc2cc(-c3nnc(-c4ccccc4)o3)c(=O)oc2c1 | -14.8 | -14.5 | 101.6* | -109.3 | -1.5 | 88.2* | 134.1*
Cc1nc(NC(=O)c2ccco2)sc1-c1csc(Nc2ccc(Cl)cc2Cl)n1 | 12.2 | -11.3 | 63.4* | -0.5 | 2.7 | 2.9 | 6.1
COc1ccc(Cc2c(-c3ccco3)nc3ccc(Br)cn23)c(C)c1 | 4.9 | / | 102.1* | 4.3 | 19.7 | 12.6 | 1.8
Nc1c(C(=O)C2CC2)sc2nc(-c3ccccc3)cc(C(F)(F)F)c12 | -6.3 | -4.8 | 67.6* | -41.4 | 0.9 | 50.9* | 37.5*
COc1ccc(-c2cc3ccccc3oc2=O)cc1NC(=O)c1ccc(Br)o1 | 9.1 | 1.1 | 85.2* | 4.6 | 15.6 | 1.8 | -4.5
CCOC(=O)C1=C(C)N=c2s/c(=C/c3ccc(OCC(=O)O)c(OC)c3)c(=O)n2C1c1ccc(Cl)cc1 (centres undefined) | 6.7 | 51.0* | 58.5* | 36.3 | 3.0 | 58.6* | -0.8 | Beacon interf DR=>99
COc1ccc(N2CCN(C(=O)COC(=O)c3ccco3)CC2)cc1 | 2.7 | -3.1 | 1.8 | -1.4 | -1.0 | / | /
O=C(CNC(=O)c1cc(Cl)cc([N+](=O)[O-])c1)NC1CC1 | -31.2 | -0.1 | -0.2 | 1.9 | -1.6 | / | /
CSc1nc(NCCOCCO)c2sc3nc(-c4ccco4)c4c(c3c2n1)CCC4 | 23.2 | 0.3 | 87.2* | 2.0 | 2.0 | 20.2 | 18.7
N#Cc1ccc(-c2c(-c3ccccc3)ncc3cc(F)ccc23)cc1 | -1.5 | 5.0 | 6.2 | 1.2 | 1.4 | / | /
CN(C)S(=O)(=O)c1cccc(C(=O)OCC(=O)c2ccc3c(c2)NC(=O)CO3)c1 | 3.4 | -5.5 | 3.2 | 0.7 | 1.4 | / | /
Cc1cc(=O)oc2cc(NC(=O)c3cccc(Br)c3)ccc12 | -4.7 | 49.2 | 51.3* | 26.3 | 27.4 | 1.9 | 0.3
N#Cc1c(SCC(=O)Nc2nc3ccc(Br)cc3s2)sc2c(O)cc(=O)[nH]c12 | 31.0 | 54.2* | 79.8* | 21.8 | 53.2* | 26.8 | -3.9 | Beacon interf DR=>99
Cc1nc2ccc(C(=O)N3CCN(C(=O)c4ccco4)CC3)cn2c1N(C)C(=O)CCc1ccccc1 | -0.9 | / | 8.2 | -3.4 | -5.4 | / | /
CN(C)c1nc(N2CCOCC2)nc(N(c2ccccc2)c2ccccc2)n1 | 6.4 | -2.2 | -0.7 | -4.9 | -2.0 | / | /
Cc1ccc(C2C(C#N)=C(N)N(N(C)C)C3=C2C(=O)CCC3)cc1 (centres undefined) | 1.5 | -16.6 | 78.9* | -1.5 | 0.0 | 1.7 | 2.0
CCCNC(=O)C1(C)CCCN(Cc2cccs2)C1 (centres undefined) | 1.0 | / | -0.2 | 2.5 | -2.2 | / | /
O=C(Nc1ccc2c(c1)nc1n2CCN(C2CCCCC2)C1)c1ccco1 | -4.7 | -0.8 | -8.1 | -1.0 | 16.3 | / | /
CCCS(=O)(=O)NC(=O)C1(C)CCN(C(=O)c2ccccc2OC)C1 (centres undefined) | 1.3 | / | -1.4 | -1.8 | -1.8 | / | /
CC(=O)NCc1ccc(C(=O)CN2C(=O)NC3(CCCCC3C)C2=O)s1 (centres undefined) | 2.1 | 1.2 | -5.7 | 0.6 | -0.4 | / | /
CC(=O)N1C[C@@H](CO)[C@@H](N(C)C(=O)C(C)(C)C)C[C@H]1c1ccccc1 | 4.7 | / | 3.8 | -0.1 | -1.7 | / | /
SMILES | SUMO1 PPI mod | Scp1 inh | DNMT1 block | STEP inh | LMPTP block | DNMT1 inh conf | Beacon interf | others
O=S1(=O)N[C@@H](Cc2ccccc2)COc2cc(N3CC[C@H](O)C3)ccc21 | -0.2 | / | / | / | -1.2 | / | /
Cc1ccc(NC(=O)CN2C(=O)S/C(=C\c3ccccn3)C2=O)cc1C | -2.8 | -1.8 | 26.9 | -0.5 | 0.6 | / | /
Cc1ccc(S(=O)(=O)Cc2ccc(C(=O)OCc3ccccc3)cc2)cc1 | -2.2 | -14.1 | 3.9 | -4.1 | 3.4 | / | /
O=C(O)Cc1c[nH]c2cccc(O)c12 | -2.4 | 31.2 | 74.3* | 3.0 | 3.9 | 36.5* | -1.7 | Beacon interf DR=>99
COC(=O)[C@]12CCCCC=C1N(CCc1ccc(OC)c(OC)c1)C(=O)[C@H](CC(=O)NCCC(C)C)C2 | 0.1 | / | / | / | -2.1 | / | /
NS(=O)(=O)c1ccc(N/C=C\C(=O)c2ccc3ccccc3c2)cc1 | 3.1 | -0.9 | 88.1* | 3.1 | 11.7 | 2.1 | 3.4
CCc1ccc(CN(Cc2cccnc2)C(=O)/C=C/c2ccc(OC)cc2)cc1 | -27.3 | 10.0 | 56.8* | -0.7 | 2.8 | 1.6 | -0.2
CCOC(=O)c1c2ccc(OCC(=O)N/N=C/c3ccc(C)cc3)cc2n2ccccc12 | 3.0 | 5.6 | 72.2* | 2.5 | 1.8 | 4.7 | -1.8
CCOC(=O)c1c(N)n(CCOC(=O)c2cccs2)c2nc3ccccc3nc12 | 37.6 | -0.4 | 100.1* | 4.9 | 4.5 | 6.9 | 5.9
CCCCN(C(=O)c1cccc(-n2cccc2)c1)c1c(N)n(CCC)c(=O)[nH]c1=O | 12.9 | 69.8* | 62.4* | 7.8 | 4.4 | 4.6 | 6.3
COc1cc(NC(=O)CN2CCN(C(=O)c3ccco3)CC2)c(C)cc1[N+](=O)[O-] | -12.0 | / | 2.1 | -1.0 | 0.1 | / | /
CC(C)C[C@@H]1NC(=O)[C@H](Cc2ccccc2)N(C)C(=O)[C@H](C)NC(=O)c2ccccc2NC(=O)[C@H](Cc2ccc(O)cc2)N(C)C1=O | 3.9 | 6.8 | 79.3* | 0.6 | 1.4 | 3.5 | 6.3
C/C(=N/NC(=O)c1cc(-c2cccc([N+](=O)[O-])c2)n[nH]1)c1cccc(O)c1 | -13.7 | -1.7 | 88.5* | -0.3 | 0.0 | 2.8 | 5.2
CCOc1ccc2nc(NC(=O)CN3CCN(C)CC3)sc2c1 | 0.3 | 4.6 | 72.5* | -0.2 | 2.7 | 3.0 | 5.2
CCCCn1c(=O)[nH]c(=O)c2c1nc(-c1ccc(-c3ccccc3)cc1)n2C | -8.4 | -0.8 | 28.3 | -0.1 | -2.1 | / | /
Cc1nn(Cc2ccc(Cl)cc2)c(C)c1NC(=O)c1cc(-c2ccc3c(c2)OCO3)on1 | 1.0 | -1.1 | 38.7 | -0.4 | 3.2 | / | /
COc1cc(-c2nnc(COC(=O)c3cc(C)no3)o2)cc(OC)c1OC | 5.4 | -4.8 | -3.2 | 0.9 | -0.6 | / | /
NC(=O)CC[C@H](NC(=O)c1ccc(F)cc1)C(=O)OCC(=O)NCc1ccc(F)cc1 | 2.9 | -4.9 | 51.6* | -1.6 | -0.9 | 1.7 | 1.4
Cc1cc2nc(/C(C#N)=C\c3ccc(-c4ccccc4C(=O)O)o3)[nH]c2cc1C | -21.6 | 27.0 | 3.6 | -8.3 | 5.0 | / | /
